Experimental data published in article PMC4191608 (ACS Medicinal Chemistry Letters, 2014).

Key:
[1] = tested on: pooled human liver microsomes; experiment: EFV analogue metabolism by pooled human liver microsomes; format: in vitro ADME; details: 2 mg/mL HLM, 10 μM analogue, NADPH regenerating system, 60 min, uHPLC-MS/MS
Outline: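 Pooled human liver microsomes were incubated with test compound and an NADPH regenerating system. Oxidative products (monooxygenated or N-dealkylated) were profiled by uHPLC–MS/MS and assigned by m/z, retention time and fragment ions.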

[2] = molecular target: T1, CYP2B6 (Homo sapiens, UniProt P20813); experiment: Inhibition of CYP2B6 bupropion hydroxylase activity; format: biochemical; details: 10 μM compound, 40 μM bupropion, CYP2B6 50 nM, 10 min, 37 °C
T1 sequence (P20813 1-491): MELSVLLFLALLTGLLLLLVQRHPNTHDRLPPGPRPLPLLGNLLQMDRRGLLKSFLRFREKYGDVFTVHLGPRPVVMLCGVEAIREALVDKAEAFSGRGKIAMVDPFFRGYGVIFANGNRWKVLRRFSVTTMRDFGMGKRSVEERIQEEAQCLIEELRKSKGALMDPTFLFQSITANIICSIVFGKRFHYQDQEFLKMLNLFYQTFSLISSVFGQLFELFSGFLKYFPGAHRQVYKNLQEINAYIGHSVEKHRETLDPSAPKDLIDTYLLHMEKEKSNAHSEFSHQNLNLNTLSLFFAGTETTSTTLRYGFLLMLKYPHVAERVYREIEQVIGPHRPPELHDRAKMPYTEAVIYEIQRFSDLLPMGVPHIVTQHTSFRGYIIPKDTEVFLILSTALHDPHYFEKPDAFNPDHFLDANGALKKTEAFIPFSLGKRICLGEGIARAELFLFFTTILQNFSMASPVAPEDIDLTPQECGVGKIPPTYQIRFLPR
Outline: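 Enzyme was cDNA-expressed CYP2B6 in insect microsomes, incubated with bupropion and test compound in 100 mM potassium phosphate buffer. Hydroxybupropion was quantified by uHPLC–MS/MS and expressed as a percentage of a vehicle control (no test compound). Mean ± SD of three replicate experiments run in duplicate; significance was tested against vehicle.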

[3] = molecular target: T1, CYP2B6; experiment: Substrate depletion kinetics with CYP2B6; format: in vitro ADME
Outline: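 cDNA-expressed CYP2B6 (insect microsomes, 10 nM) was incubated with substrate at 37 °C in 100 mM potassium phosphate. After NADPH regenerating system was added, aliquots at 0, 2, 5, 10, 20 and 30 min were quenched in equal-volume acetonitrile with fluorinated internal standard. Depletion was measured by uHPLC–MS/MS, giving Km, kdep max and Vmax. Mean ± SD, three replicate experiments in duplicate.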

Row | SMILES | Metabolites detected from incubation with human liver microsomes [1] | other results
1 | O=C1Nc2ccc(Cl)cc2[C@@](C#CC2CC2)(C(F)(F)F)O1 [EFV, efavirenz, reference compound] | – | decrease in hydroxybupropion formation compared to vehicle control [2]: 93%
2 | CCCC#CC1(C(F)(F)F)OC(=O)Nc2ccc(Cl)cc21 (racemic) [analogue 4, rac 6-Chloro-1,4-dihydro-4-(1-pentynyl)-4-(trifluoromethyl)-2H-3,1-benzoxazin-2-one] | Monooxygenated metabolites | fold increase in Km relative to EFV [3]: 2 fold
3 | O=C1Nc2ccc(Cl)cc2[C@@](/C=C/C2CC2)(C(F)(F)F)O1 [analogue 3, (E)-Dihydroefavirenz] | Monooxygenated metabolites | fold decrease in Km between EFV and analogue ([3]; relative to EFV): 2 fold

More lines, main results first:

Row | Metabolites detected from incubation with human liver microsomes [1] | SMILES | other results
4 | Monooxygenated metabolites | FC(F)(F)[C@@]1(C#CC2CC2)OCNc2ccc(Cl)cc21 [analogue 8, (4S)-6-Chloro-4-(2-cyclopropylethynyl)-1,4-dihydro-4-(trifluoromethyl)-2H-3,1-benzoxazine] | –
5 | No metabolites | COc1ccc(C(=O)Nc2ccc(Cl)cc2C(O)(C#CC2CC2)C(F)(F)F)cc1 (racemic) [analogue 7, rac N-[4-Chloro-2-[3-cyclopropyl-1-hydroxy-1-(trifluoromethyl)-2-propynyl]phenyl]-4-methoxybenzamide] | inhibition of CYP2B6 hydroxybupropion formation (in words) [2]: unable to inhibit hydroxybupropion formation
